The list is not random: actives were taken first. Their share in the collection is about 2.7%.
ARFGAP1 inhibitor = inhibitors of rat ARFGAP1 GAP activity, primary screen, biochemical, fluorescence polarization, GDP tracer; 360,000 tested, 0.26% active; Arfgap1-stimulated ARF1 GTP hydrolysis, GDP FP detection; inhibition, % at 16.5 µM;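 active means inhibition above a per-plate limit, mean inhibition of low control wells plus 3 SD, cut at about 25% in these data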;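 further: 0% = DMSO wells with enzyme and 100% = wells lacking Arfgap1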
Target sequence (Q62848 1-136 limits assumed): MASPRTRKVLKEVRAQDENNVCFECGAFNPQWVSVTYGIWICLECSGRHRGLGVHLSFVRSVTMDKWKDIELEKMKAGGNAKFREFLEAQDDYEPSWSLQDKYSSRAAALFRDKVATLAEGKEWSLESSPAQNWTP
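System: truncated rat Arfgap1 GAP domain / Benchmarks: high control wells lacking Arfgap1, low control full reaction with DMSO / Times: compound-enzyme preincubation 20 min, reaction 120 min, detection 60 min, 25 °C / Repeats: one replicate per compound / Also added: human ARF1(Δ1-17)-GTP substrate / Measured by: Tracer-displacement fluorescence polarization with EDTA stop, 620/688 nm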
MsrA inh = bovine MsrA enzyme inhibitors, primary screen, biochemical, absorbance, HTS; purified bovine MsrA, absorbance read-out; inhibition, % at 15.5 µM; Methionine sulfoxide reductase A (Bos taurus); 360,000 tested, 0.75% active; AID 651718, 2012;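 further: 0% = vehicle wells with enzyme and 100% = reference inhibitor wells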
sPLA2-III inh = human group III sPLA2 inhibitors, primary screen, biochemical, QFRET, BODIPY PC-A2 liposome substrate; Group 3 secretory phospholipase A2 (Homo sapiens), Q9NZ20; QFRET BODIPY PC-A2 liposome hydrolysis, fluorescence; inhibition, % at 12.2 µM; 370,000 tested, 0.56% active;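 active means inhibition above mean plus 3 SD of compounds lying within the high and low control bounds, cut at about 19% in these data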;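 further: 0% = median of test compound wells and 100% = no enzyme DMSO wells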
ASAP1 inh = inhibitors of human ASAP1 ArfGAP activity, primary screen, biochemical, fluorescence polarization; ASAP1-stimulated ARF1 GTP hydrolysis, GDP FP detection; inhibition, % at 16.5 µM; 360,000 tested, 0.19% active; in the data active means inhibition above about 25%;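 further: 0% = vehicle with enzyme and substrate and 100% = no enzyme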
MsrA act = bovine MsrA enzyme activators, primary screen, biochemical, absorbance, HTS | Methionine sulfoxide reductase A (Bos taurus) | purified bovine MsrA, absorbance read-out | activation, % at 10.6 µM | 360,000 tested, 0.3% active | AID 602163, 2012; in the data active means activation above about 7.5%;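 further: 0% = vehicle and 100% = reference activator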
NR1D1 modulator = modulators of Rev-erb alpha DNA binding, primary screen, biochemical, FITC-DNA, fluorescence polarization, uHTS; Nuclear receptor subfamily 1 group D member 1 (Homo sapiens), P20393; Rev-erbα–FITC-DNA binding, 90 min; activity, % at 10 µM; 370,000 tested, 0.79% active; AID 1259318, 2017;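 active means activity above about 14%, limit read from the data; passing the limit was not always enough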;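 further: 0% = DMSO wells with 35 nM protein and 100% = DMSO wells with 750 nM protein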
MsrA conf = bovine MsrA inhibitors, retest, confirmation, biochemical, absorbance, HTS; shares compounds with MsrA inh; purified bovine MsrA, absorbance read-out; inhibition, % at 15.5 µM; 2,300 tested, 41% active; AID 651822, 2012;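 further: coupled to thioredoxin reductase with NADPH and selenocystamine and DMSO as substrate; 0% = vehicle only and 100% = full effect of reference inhibitor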
Starred values were filed as active, the others as inactive; x = no result given. Unless noted, no stated cut-off is given here; in the data, active means inhibition above about 4.5%; inactive means the rest.

SMILES	ARFGAP1 inhibitor	MsrA inh	sPLA2-III inh	ASAP1 inh	MsrA act	NR1D1 modulator	MsrA conf
Cn1nnnc1SCC1=C(C(=O)O)N2C(=O)[C@H](NC(=O)C(OC=O)c3ccccc3)C2SC1 (some centres undefined)	x	x	x	x	x	-7	x
COC(=O)[C@@]1(Sc2ccc(C)cc2)CC(=O)N[C@@H]1c1ccc(Br)cc1	-1	0	0	10	0	6	x
O=C(/C=C/c1ccc(OCCCF)cc1)Nc1ccnc(-c2ccncc2)n1	11	0	-3	7	0	-3	x
O=C1c2cccc3cc([N+](=O)[O-])cc(c23)C(=O)N1/N=C/c1ccc(O)cc1O	-4	4.7*	-3	3	-5	8	2
O=C(NN=Cc1ccccc1C(F)(F)F)c1cc(-c2ccc(Cl)cc2)n[nH]1	x	x	-15	x	x	-2	x
CCOC(=O)c1cc(C)nc(N2CCCCC2)c1C#N	-7	1	4	5	-5	0	x
C#CCNC(=O)C[C@H]1C(=O)N(CCc2ccc(Cl)cc2)C2=CCCC[C@@]21C(=O)OCC	x	x	-6	x	x	-1	x
COc1cccc(N2CCN(C(=O)c3ccc(=O)oc3)CC2C)c1 (centres undefined)	14	4.9*	3	9	-8	-3	4
O=[N+]([O-])c1cc(F)cc(F)c1Nc1cc(F)cc(F)c1	-7	-1	-2	-4	-7	3	x
COc1cc(/C=N/NC(=O)c2ccc(C)nc2)cc([N+](=O)[O-])c1O	6	5.3*	3	-4	-9	7	4
COCc1cc(C)nc(N/N=C/c2ccc(-c3cc(C(=O)O)ccc3Cl)o2)c1C#N	-3	5.3*	1	1	x	1	1
C=CCc1c(C)nc(C)nc1N/N=C/c1ccc(F)cc1	-1	3	-2	11	-5	-5	x
N#CC(c1ccc(O)cc1)N1CCN(C(C#N)c2ccc(O)cc2)CC1 (centres undefined)	7	5.0*	4	-10	-5	-8	1
COc1cccc(/C=N/Nc2ncnc(Cl)c2N)c1O	-1	5.7*	11	11	-7	-1	5.2*
CCC(C)Oc1ccc(/C=C/c2[nH]c(=O)[nH]c(=O)c2[N+](=O)[O-])cc1OC (centres undefined)	7	7.6*	-11	-1	-3	1	4.6*
O=C1C=C(OCCF)CC(c2ccc(Br)cc2)O1 (centres undefined)	3	0	2	-1	x	-5	x
Cn1cc(/C=C(\NC(=O)c2ccccc2Cl)C(=O)N2CCOCC2)c2ccccc21	11	6.3*	-1	-8	-8	2	4
COCCNC(=O)/C(C#N)=C/c1ccc(SC)cc1	6	4.7*	7	-2	-3	3	4
CN(C)C(=O)NC(NC(=S)Nc1ccccc1)C(Cl)(Cl)Cl (centres undefined)	3	-1	6	5	-2	0	x
Nc1nc2nccc(-c3ccco3)n2n1	-6	6.1*	1	6	-5	1	3
CCN(CC)c1ccc(-c2nnc(SCC(=O)N(CCOC)c3c(N)n(CC(C)C)c(=O)[nH]c3=O)o2)cc1	-1	5.3*	-9	-3	-6	3	4
O=c1[nH]c(/C=C/c2ccc(Br)cc2)nc2ccccc12	4	-1	-5	-11	0	6	x
C[C@@H](/C=C/C(=O)OC(C)(C)C)Sc1ccc(C(C)(C)C)cc1	x	x	7	x	x	-7	x
O=Cc1cnc(N2CCCCC2)s1	-4	5.0*	-1	-8	-6	3	6.9*
O=C[C@H](O)[C@@H](O)[C@H](O)[C@H](O)CO	x	x	x	x	x	3	x

Assay outcomes (PubChem BioAssay)
